Results as given in ChEMBL document CHEMBL1131141, “Novel 1,1,3-trioxo-2H,4H-thieno[3,4-e][1,2,4]thiadiazine derivatives as non-nucleoside reverse transcriptase inhibitors that inhibit human immunodeficiency virus type 1 replication” (J Med Chem, 1998).

Tests used:
MT4 [1] = assay: Dose required to reduce the viability of mock-infected cells by 50%, determined by MTT method.; type: functional; details: Homo sapiens
How it was run: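 Mock-infected MT-4 cells; value is the dose lowering cell viability by 50%, read out by MTT assay. Mean of at least two separate experiments.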

MT4 [2] = assay: Dose required to achieve 50% protection of MT-4 cells from HIV-1(IIIB) induced cytopathogenicity, determined by […] method.; type: functional, cell-based; details: Homo sapiens
How it was run: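 MT-4 cells infected with HIV-1(IIIB); value is the dose giving 50% protection against virus-induced cytopathogenicity, read out by MTT viability assay. Mean of at least two separate experiments.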

[3] = test system: Human immunodeficiency virus 1; assay: Selectivity index was measured as the ratio of CC50(HIV-1) to that of EC50(HIV-1); SI Selectivity Index; type: functional
[4] = Selectivity index was measured as the ratio of CC50(HIV-1) to that of EC50(HIV-1); type: functional

SMILES	CC50 (MT4 [1]) [µM]	EC50 (MT4 [2]) [µM]	SI [3]	SI [4]
N#CCN1C(=O)N(Cc2cccc(Cl)c2)S(=O)(=O)c2cscc21	> 340	0.09	>3778	
N#CCN1C(=O)N(Cc2cccnc2)S(=O)(=O)c2cscc21	> 150	0.2	>750	
N#CCN1C(=O)N(Cc2ccccc2)S(=O)(=O)c2cscc21	503	0.9	559	
CCN1C(=O)N(Cc2cccc(Cl)c2)S(=O)(=O)c2cscc21	> 701	2.1	>334	
N#CCN1C(=O)N(Cc2ccccc2)S(=O)(=O)c2ccsc21	219	3	73	
O=C1N(Cc2ccccc2)c2cc(Cl)sc2S(=O)(=O)N1Cc1ccccc1	> 119	4.5	>26	
CN1C(=O)N(Cc2ccccc2)S(=O)(=O)c2nn(C)cc21	498	> 498	<1	
CN1C(=O)N(Cc2ccccc2)S(=O)(=O)c2ccsc21	> 811	> 811		
CCN1C(=O)N(Cc2ccccc2)S(=O)(=O)c2ccsc21	374	20.5	18	
CN1C(=O)N(Cc2ccccc2)S(=O)(=O)c2cscc21	528	2.7	196	
CCN1C(=O)N(Cc2c(Cl)cccc2Cl)S(=O)(=O)c2cscc21	74.1	> 74.1	<1	
CCOC(=O)CN1C(=O)N(Cc2ccccc2)S(=O)(=O)c2cscc21	130	7.4	18	
O=C1N(Cc2ccccc2)c2cscc2S(=O)(=O)N1Cc1ccccc1	> 650	2.2	>296	
CCN1C(=O)N(Cc2ccccn2)S(=O)(=O)c2cscc21	> 387	41.4	>9	
CN1C(=O)N(Cc2cccc(Cl)c2)S(=O)(=O)c2cscc21	> 729	7.6	>96	
CCN1C(=O)N(Cc2ccccc2)S(=O)(=O)c2nn(C)cc21	321	> 321	<1	
Cc1ccnc2c1NC(=O)c1cccnc1N2C1CC1 [NEVIRAPINE]	683	0.03	22800	
N#CCN1C(=O)N(Cc2cccc(F)c2)S(=O)(=O)c2cscc21	93.6	0.05	1872	
CCN1C(=O)N(Cc2ccc(Cl)cc2)S(=O)(=O)c2cscc21	273	> 273	<1	
N#CCN1C(=O)N(Cc2cc(F)cc(F)c2)S(=O)(=O)c2cscc21	102	0.3	340	

SMILES	CC50 (MT4 [1]) [µM]	EC50 (MT4 [2]) [µM]	SI [3]	SI [4]
C#CCN1C(=O)N(Cc2cccc(Cl)c2)S(=O)(=O)c2cscc21	65.7	0.1	657	
CN1C(=O)N(Cc2ccc(Cl)cc2)S(=O)(=O)c2cscc21	417	> 417	<1	
CCN1C(=O)N(Cc2ccccc2Cl)S(=O)(=O)c2cscc21	605	7.3	83	
O=C1N(Cc2cccc(Cl)c2)c2cscc2S(=O)(=O)N1Cc1ccccc1	> 119	0.8	>149	
N#CCN1C(=O)N(CCc2ccccc2)S(=O)(=O)c2cscc21	40.3	3.6	11	
CN1C(=O)N(Cc2ccccc2Cl)S(=O)(=O)c2cscc21	446	> 446	<1	
Cc1cn([C@H]2C[C@H](N=[N+]=[N-])[C@@H](CO)O2)c(=O)[nH]c1=O [ZIDOVUDINE]	35.6	0.0007		50600
N#CCN1C(=O)N(Cc2ccccn2)S(=O)(=O)c2cscc21	> 374	1.1	>340	
O=C1N(Cc2ccccc2)c2sccc2S(=O)(=O)N1Cc1ccccc1	> 650	8.3	>78	
CCN1C(=O)N(CCc2ccccc2)S(=O)(=O)c2cscc21	330	8.6	38	
O=C1N(Cc2ccccc2Cl)c2cscc2S(=O)(=O)N1Cc1ccccc1	> 119	0.1	>1190	
N#CCN1C(=O)N(Cc2ccccc2)S(=O)(=O)c2sc(Cl)cc21	152	24.5	6	
CCCN1C(=O)N(Cc2ccccc2)S(=O)(=O)c2ccsc21	403	> 403		
CCN1C(=O)N(Cc2ccccc2)S(=O)(=O)c2cscc21	> 775	2.5	>310	
O=C1N(Cc2ccc(Cl)cc2)c2cscc2S(=O)(=O)N1Cc1ccccc1	18.6	1.4	13	
C#CCN1C(=O)N(Cc2ccccc2)S(=O)(=O)c2cscc21	> 376	1	>376	
N#CCN1C(=O)N(Cc2cccc(Br)c2)S(=O)(=O)c2cscc21	68.6	0.09	762	
O=C1N(Cc2ccccc2)c2cscc2S(=O)(=O)N1Cc1ccccn1	166	0.4	415	
O=C1N(Cc2ccccc2)c2cscc2S(=O)(=O)N1CCc1ccccc1	226	10.9	21	
CN1C(=O)N(Cc2c(Cl)cccc2Cl)S(=O)(=O)c2cscc21	528	> 528	<1	
